Assay results as given in ChEMBL document CHEMBL2346534, “Design, synthesis and in vitro anti-proliferative activity of 4,6-quinazolinediamines as potent EGFR-TK inhibitors” (Eur J Med Chem, 2013).

Experiments:
Assay type in all cases: functional
[1] = system: SK-MEL-28; test: Cytotoxicity against human SK-MEL-28 cells after 48 hrs by SRB assay; details: SK-MEL-28, 48 h
Summary of the method: (§1)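 NCI 60-panel five-dose screen. Cells in RPMI 1640 with 5% FBS and 2 mM L-glutamine are plated at 5000–40,000 cells/well by doubling time and preincubated 24 h at 37 °C in 5% CO2. Drug in DMSO is tested at 0.01, 0.1, 1, 10 and 100 μM for 48 h. Cells are TCA-fixed, stained with SRB and read at 515 nm. GI50 is the concentration giving 50% reduction in net protein increase relative to time-zero and control plates.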

[2] = system: SN12C; test: Cytotoxicity against human SN12C cells after 48 hrs by SRB assay; summary of the method: as §1
[3] = system: MDA-MB-435; test: Cytotoxicity against human MDA-MB-435 cells after 48 hrs by SRB assay; details: MDA-MB-435, 48 h
Summary of the method: (§2)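 NCI 60-panel five-dose screen. Cells in RPMI 1640 with 5% FBS and 2 mM L-glutamine, plated at 5000–40,000 cells/well by doubling time, preincubated 24 h at 37 °C/5% CO2. Drug from DMSO stock added at 0.01, 0.1, 1, 10 and 100 µM, then 48 h. TCA fixation, SRB stain, absorbance at 515 nm, time-zero plates included. GI50 = 50% reduction in net protein increase versus control.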

[4] = system: CAKI-1; test: Cytotoxicity against human Caki1 cells after 48 hrs by SRB assay; details: CAKI-1, 48 h; summary of the method: as §2
[5] = system: OVCAR-3; test: Cytotoxicity against human OVCAR3 cells after 48 hrs by SRB assay; details: OVCAR-3, 48 h; summary of the method: as §1
[6] = system: HT-29; test: Cytotoxicity against human HT-29 cells after 48 hrs by SRB assay; details: HT-29, 48 h; summary of the method: as §2
[7] = system: COLO 205; test: Cytotoxicity against human COLO205 cells after 48 hrs by SRB assay; details: COLO 205, 48 h; summary of the method: as §2
[8] = system: RPMI-8226; test: Cytotoxicity against human RPMI8226 cells after 48 hrs by SRB assay; details: RPMI-8226, 48 h; summary of the method: as §1
[9] = system: DU-145; test: Cytotoxicity against human DU145 cells after 48 hrs by SRB assay; details: DU-145, 48 h; summary of the method: as §2
[10] = system: SR; test: Cytotoxicity against human SR cells after 48 hrs by SRB assay; summary of the method: as §1
[11] = system: IGROV-1; test: Cytotoxicity against human IGROV1 cells after 48 hrs by SRB assay; details: IGROV-1, 48 h; summary of the method: as §2
[12] = system: MOLT-4; test: Cytotoxicity against human MOLT4 cells after 48 hrs by SRB assay; details: MOLT-4, 48 h; summary of the method: as §1
[13] = system: RXF 393; test: Cytotoxicity against human RXF393 cells after 48 hrs by SRB assay; details: RXF 393, 48 h; summary of the method: as §1
[14] = system: Hs-578T; test: Cytotoxicity against human Hs578T cells after 48 hrs by SRB assay; summary of the method: as §2
[15] = system: UACC-62; test: Cytotoxicity against human UACC62 cells after 48 hrs by SRB assay; details: UACC-62, 48 h
Summary of the method: (§3)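 NCI 60 five-dose screen. Cells in RPMI 1640 with 5% FBS and 2 mM L-glutamine, plated at 5000–40,000 cells/well by doubling time, pre-incubated 24 h at 37 °C, 5% CO2. Time-zero plates TCA-fixed at drug addition. Final concentrations 0.01, 0.1, 1, 10 and 100 µM (DMSO stock), 48 h exposure. TCA fixation, 0.4% SRB stain, absorbance 515 nm. GI50 from [(Ti−Tz)/(C−Tz)]×100 = 50.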

[16] = system: TK-10; test: Cytotoxicity against human TK10 cells after 48 hrs by SRB assay; details: TK-10, 48 h; summary of the method: as §3
[17] = system: HCT-15; test: Cytotoxicity against human HCT15 cells after 48 hrs by SRB assay; details: HCT-15, 48 h; summary of the method: as §2
[18] = system: LOX IMVI; test: Cytotoxicity against human LOXIMVI cells after 48 hrs by SRB assay; summary of the method: as §2
[19] = system: SF-268; test: Cytotoxicity against human SF268 cells after 48 hrs by SRB assay; details: SF-268, 48 h; summary of the method: as §1
[20] = system: 786-0; test: Cytotoxicity against human 786-0 cells after 48 hrs by SRB assay; details: 786-0, 48 h; summary of the method: as §2
[21] = system: MDA-MB-468; test: Cytotoxicity against human MDA-MB-468 cells after 48 hrs by SRB assay; details: MDA-MB-468, 48 h; summary of the method: as §1
[22] = system: KM12; test: Cytotoxicity against human KM12 cells after 48 hrs by SRB assay; details: KM12, 48 h; summary of the method: as §2
[23] = system: HOP-62; test: Cytotoxicity against human HOP62 cells after 48 hrs by SRB assay; details: HOP-62, 48 h; summary of the method: as §2
[24] = system: ACHN; test: Cytotoxicity against human ACHN cells after 48 hrs by SRB assay; summary of the method: as §2
[25] = system: U-251; test: Cytotoxicity against human U251 cells after 48 hrs by SRB assay; details: U-251, 48 h; summary of the method: as §3
[26] = system: OVCAR-4; test: Cytotoxicity against human OVCAR4 cells after 48 hrs by SRB assay; details: OVCAR-4, 48 h; summary of the method: as §1
[27] = read-out: LC50 (the source's name)

NC(=O)Nc1ccc2ncnc(Nc3ccc(Cl)cc3)c2c1
GI50 [1]: 26.7 µM | TGI [1]: > 100 µM | CC50 [1, 27]: > 100 µM | GI50 [2]: 11.1 µM | TGI [2]: 50 µM | CC50 [2, 27]: > 100 µM | GI50 [3]: 16.9 µM | TGI [3]: 47.6 µM | CC50 [3, 27]: > 100 µM | GI50 [4]: 1.33 µM | TGI [4]: 21.5 µM | CC50 [4, 27]: > 100 µM | GI50 [5]: 8.36 µM | TGI [5]: 69.5 µM | CC50 [5, 27]: > 100 µM | GI50 [6]: 24 µM | TGI [6]: > 100 µM | CC50 [6, 27]: > 100 µM | GI50 [7]: 27.5 µM | TGI [7]: > 100 µM | CC50 [7, 27]: > 100 µM | GI50 [8]: 20.5 µM | TGI [8]: 78.9 µM | CC50 [8, 27]: > 100 µM | GI50 [9]: 2.72 µM | TGI [9]: > 100 µM | CC50 [9, 27]: > 100 µM | GI50 [10]: 19.1 µM | TGI [10]: 75.6 µM | CC50 [10, 27]: > 100 µM | GI50 [11]: 6.85 µM | TGI [11]: 27.6 µM | CC50 [11, 27]: 90.1 µM | GI50 [12]: 18.1 µM | TGI [12]: 87.1 µM | CC50 [12, 27]: > 100 µM | GI50 [13]: 15.1 µM | TGI [13]: 75.9 µM | CC50 [13, 27]: > 100 µM | GI50 [14]: 14.8 µM | TGI [14]: 55.9 µM | CC50 [14, 27]: > 100 µM | GI50 [15]: 13.5 µM | TGI [15]: 32.2 µM | CC50 [15, 27]: 77 µM | GI50 [16]: 0.98 µM | TGI [16]: 16.2 µM | CC50 [16, 27]: > 100 µM | GI50 [17]: 17.8 µM | TGI [17]: > 100 µM | CC50 [17, 27]: > 100 µM | GI50 [18]: 19.3 µM | TGI [18]: 68.7 µM | CC50 [18, 27]: > 100 µM | GI50 [19]: 17.1 µM | TGI [19]: > 100 µM | CC50 [19, 27]: > 100 µM | GI50 [20]: 20.7 µM | TGI [20]: 88.9 µM | CC50 [20, 27]: > 100 µM | GI50 [21]: 1.09 µM | TGI [21]: 3.95 µM | CC50 [21, 27]: > 100 µM | GI50 [22]: 28.4 µM | TGI [22]: > 100 µM | CC50 [22, 27]: > 100 µM | GI50 [23]: 21.1 µM | TGI [23]: 84.4 µM | CC50 [23, 27]: > 100 µM | GI50 [24]: 1.47 µM | TGI [24]: 35.8 µM | CC50 [24, 27]: > 100 µM | GI50 [25]: 23.9 µM | TGI [25]: > 100 µM | CC50 [25, 27]: > 100 µM | GI50 [26]: 9.14 µM | TGI [26]: > 100 µM | CC50 [26, 27]: > 100 µM
